Data: ChEMBL document CHEMBL1132831, “Synthesis and characterization of a potent and selective protein tyrosine phosphatase inhibitor, 2” (Bioorg Med Chem Lett, 2000)

Target: T1, Receptor-type tyrosine-protein phosphatase C (Homo sapiens, UniProt P08575)
T1 sequence (P08575 whole entry): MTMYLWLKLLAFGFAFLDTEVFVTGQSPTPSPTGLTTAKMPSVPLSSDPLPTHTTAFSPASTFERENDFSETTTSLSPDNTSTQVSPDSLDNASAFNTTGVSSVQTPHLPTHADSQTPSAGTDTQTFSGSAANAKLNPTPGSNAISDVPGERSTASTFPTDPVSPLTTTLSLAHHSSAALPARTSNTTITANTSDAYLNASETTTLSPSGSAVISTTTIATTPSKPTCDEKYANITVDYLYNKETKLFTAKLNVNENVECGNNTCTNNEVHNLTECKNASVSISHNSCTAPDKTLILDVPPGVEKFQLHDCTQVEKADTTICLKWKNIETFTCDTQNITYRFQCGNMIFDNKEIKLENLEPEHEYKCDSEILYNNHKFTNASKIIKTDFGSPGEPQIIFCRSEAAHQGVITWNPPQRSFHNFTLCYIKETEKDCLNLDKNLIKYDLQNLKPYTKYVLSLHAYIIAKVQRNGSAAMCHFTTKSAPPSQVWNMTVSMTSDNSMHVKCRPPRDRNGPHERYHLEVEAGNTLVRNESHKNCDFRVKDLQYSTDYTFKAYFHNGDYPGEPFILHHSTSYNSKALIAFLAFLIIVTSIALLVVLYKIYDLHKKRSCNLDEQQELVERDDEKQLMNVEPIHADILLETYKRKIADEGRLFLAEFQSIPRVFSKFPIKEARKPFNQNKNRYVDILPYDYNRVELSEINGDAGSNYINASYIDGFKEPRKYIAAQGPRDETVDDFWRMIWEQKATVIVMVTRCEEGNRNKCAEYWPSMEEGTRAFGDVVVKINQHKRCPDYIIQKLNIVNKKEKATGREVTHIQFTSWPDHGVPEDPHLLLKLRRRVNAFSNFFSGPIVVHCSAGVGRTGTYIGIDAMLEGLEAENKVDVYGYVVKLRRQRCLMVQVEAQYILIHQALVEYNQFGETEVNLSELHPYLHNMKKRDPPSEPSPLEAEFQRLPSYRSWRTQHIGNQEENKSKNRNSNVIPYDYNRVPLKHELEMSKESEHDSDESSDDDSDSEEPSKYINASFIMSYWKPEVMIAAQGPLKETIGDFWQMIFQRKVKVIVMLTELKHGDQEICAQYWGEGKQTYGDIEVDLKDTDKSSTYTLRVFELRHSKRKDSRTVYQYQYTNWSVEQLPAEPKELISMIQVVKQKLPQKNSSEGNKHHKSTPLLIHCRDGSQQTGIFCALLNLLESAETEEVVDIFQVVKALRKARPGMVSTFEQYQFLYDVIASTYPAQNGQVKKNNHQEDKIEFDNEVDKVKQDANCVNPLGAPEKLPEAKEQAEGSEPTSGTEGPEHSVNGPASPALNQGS
Test: The compound was evaluated for its inhibitory activity towards Protein tyrosine phosphatase of CD45
Procedure, shortened: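 Commercial enzyme with 1 mM p-nitrophenyl phosphate in 25 mM MOPS pH 6.5, 5 mM EDTA, 1 mM dithiothreitol. Compound was tested at various concentrations from 30 nM, with a 30 min incubation at 37 °C. The reaction was stopped with 1 N NaOH and read at 405 nm. IC50 was obtained by nonlinear regression curve fitting.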
An IC50 of 380 µM was found for Cc1ccnc(C[S+]([O-])c2nc3ccc(OC(C)C)cc3[nH]2)c1 (configuration not stated) in this work.
An IC50 of 0.28 µM was found for CSc1ccnc(C[S+]([O-])c2nc3cc(OC(C)C)ccc3[nH]2)c1 (configuration not stated) in this work.
An IC50 of 120 µM was found for CC(C)Oc1ccc2[nH]c([S+]([O-])Cc3ccccn3)nc2c1 (configuration not stated) in this work.
An IC50 of 80.5 µM was found for CSc1ccnc(C[S+]([O-])c2nc3ccc(OC4CCCCC4)cc3[nH]2)c1 (configuration not stated) in this work.
An IC50 of over 1000 µM was found for CSc1ccnc(CSc2nc3ccc(OC(C)C)cc3[nH]2)c1 in this work.

Tested on: not listed separately
Test: The compound was evaluated for its inhibitory effect of dual specificity phosphatases of VHR
Procedure, shortened: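 Bacterially expressed GST-VHR fusion protein with 1 mM p-nitrophenyl phosphate in 25 mM MOPS pH 6.5, 5 mM EDTA, 1 mM dithiothreitol. Compound was present at various concentrations from 30 nM during 30 min at 37 °C. NaOH was then added and absorbance read at 405 nm. IC50 was derived by nonlinear regression.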
An IC50 of 50.2 µM was found for CSc1ccnc(C[S+]([O-])c2nc3cc(OC(C)C)ccc3[nH]2)c1 (configuration not stated) in this work.
An IC50 of 106 µM was found for VANADATE in this work.
